Test results as given in ChEMBL document CHEMBL1132194, “Synthesis and dopamine receptor modulating activity of novel peptidomimetics of L-prolyl-L-leucyl-glycinamide featuring alpha,alpha-disubstituted amino acids” (1999).
Where a SMILES comes first, the peptide text is derived from it. [ ]: non-standard residue; d: D form. Ac6c = NC1(C(=O)O)CCCCC1; Ac5c = NC1(C(=O)O)CCCC1; Deg = CCC(N)(CC)C(=O)O; Ac3c = NC1(C(=O)O)CC1

Key:
Type in all cases: functional
Rattus norvegicus [1] = assay: Effect (PLG inhibitor) on apomorphine-Induced rotational behavior in rats at a dose of 10.0 ug/Kg
How it was run: (§1)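 Rats carrying unilateral 6-hydroxydopamine lesions of the substantia nigra; test compound given ip, then apomorphine 0.25 mg/kg ip. Contralateral rotations counted over 10 min and expressed as percentage change from control rotational response; n = 5 per group; significance versus respective control group (p < 0.05, p < 0.01).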

Rattus norvegicus [2] = assay: Effect (PLG inhibitor) on apomorphine-Induced rotational behavior in rats at a dose of 0.10 ug/Kg; how it was run: as §1
Rattus norvegicus [3] = assay: Effect (PLG inhibitor) on apomorphine-Induced rotational behavior in rats at a dose of 1.0 ug/Kg; how it was run: as §1
Rattus norvegicus [4] = assay: Effect (PLG inhibitor) on apomorphine-Induced rotational behavior in rats at a dose of 0.01 ug/Kg; how it was run: as §1

SMILES	Change (Rattus norvegicus [1]) [%]	Change (Rattus norvegicus [2]) [%]	Change (Rattus norvegicus [3]) [%]	Change (Rattus norvegicus [4]) [%]
NC(=O)CN1CC[C@@H](NC(=O)[C@@H]2CCCN2)C1=O	191	20	75	
NC(=O)C1(N2CC[C@@H](NC(=O)[C@@H]3CCCN3)C2=O)CCCCC1	-2	1	19	7
CCC(CC)(C(N)=O)N1CC[C@@H](NC(=O)[C@@H]2CCCN2)C1=O	8	-3	17	2
NC(=O)C1(N2CC[C@@H](NC(=O)[C@@H]3CCCN3)C2=O)CCCC1	-4	-5	19	4
NC(=O)C1(N2CC[C@@H](NC(=O)[C@@H]3CCCN3)C2=O)CC1	4	10	-8	-6
CC(C)C[C@H](NC(=O)[C@@H]1CCCN1)C(=O)NC1(C(N)=O)CC1 (H-Pro-Leu-[Ac3c]-NH2)	-7	18	8	15
CC(C)C[C@H](NC(=O)[C@@H]1CCCN1)C(=O)NC1(C(N)=O)CCCC1 (H-Pro-Leu-[Ac5c]-NH2)	-26	-1	5	-15
CC(C)C[C@H](NC(=O)[C@@H]1CCCN1)C(=O)NC1(C(N)=O)CCCCC1 (H-Pro-Leu-[Ac6c]-NH2)	-25	14	-2	-2
CCC(CC)(NC(=O)[C@H](CC(C)C)NC(=O)[C@@H]1CCCN1)C(N)=O (H-Pro-Leu-[Deg]-NH2)	1	31	56	6
